# A selection: hits, their analogues and other compounds. The true share with any hit is near 1.7%.
# DNMT1 block = inhibitors of human DNMT1; P26358; DNMT1 molecular beacon, Hinp1I cleavage, fluorescence; inhibition (reported as % activation of signal), % at 10 µM; 360,000 tested, 0.83% active; in the data active = inhibition above about 50%
# LMPTP inh = LMPTP (human) inhibition. 360,000 tested, 0.22% active. inhibition, % at 20 µM. recombinant LMPTP-A, OMFP fluorogenic substrate, fluorescence intensity. P24666. AID 651560;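 active = compounds that cut the enzyme signal by at least half of the control window in the single-dose screen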;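 also: plate controls were DMSO wells with enzyme plus substrate for no effect and substrate without enzyme for full effect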
# Target sequence (P24666 whole entry, looked up): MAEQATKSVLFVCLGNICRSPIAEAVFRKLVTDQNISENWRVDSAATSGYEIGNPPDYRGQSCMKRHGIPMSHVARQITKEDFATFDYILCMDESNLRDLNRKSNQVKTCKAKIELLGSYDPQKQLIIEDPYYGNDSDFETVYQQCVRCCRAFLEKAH
#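 Buffer or medium: Bis-Tris pH 6.0, DTT, detergent; Assay system: LMPTP-A enzyme; Quantity: 0.625 nM enzyme; Detection: endpoint fluorescence intensity; Times: 50 min dark incubation at room temperature; Controls: substrate-only low control, DMSO enzyme-plus-substrate high control; Doses: single 20 µM dose; Read-out: percent inhibition versus substrate-only and uninhibited controls; Reagent: 400 µM OMFP.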
# STEP block = blocks human striatal-enriched tyrosine phosphatase | recombinant STEP, OMFP fluorogenic substrate, fluorescence | P54829 | inhibition, % at 20 µM | 360,000 tested, 0.25% active;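 active = inhibition at 20 µM, scaled per plate between control wells, above about 37%, limit read from the data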;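 also: 0% = DMSO with enzyme and substrate and 100% = substrate only without enzyme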
#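 Measure: Control-normalized % inhibition with plate pattern correction | Test system: STEP phosphatase, cell-free reaction | Medium: pH 6.0 Bis-Tris with DTT and Tween 20 | Technique: Fluorescence, 480/540 nm | Times: Reaction 20 min, ambient temperature | Doses: Single compound dose of 20 µM, 1% DMSO final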
# Scp-1 inhibitor = Scp-1 (human) phosphatase inhibition | Q9GZU7 | inhibition, % at 20 µM | 340,000 tested, 0.88% active | Recombinant Scp1, phosphopeptide, malachite green phosphate absorbance;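 active = inhibition above about 50% at 20 µM, limit read from the data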;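 also: plate controls were DMSO wells with enzyme for no effect and wells lacking enzyme for full effect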
# Target sequence (Q9GZU7 76-261 limits assumed): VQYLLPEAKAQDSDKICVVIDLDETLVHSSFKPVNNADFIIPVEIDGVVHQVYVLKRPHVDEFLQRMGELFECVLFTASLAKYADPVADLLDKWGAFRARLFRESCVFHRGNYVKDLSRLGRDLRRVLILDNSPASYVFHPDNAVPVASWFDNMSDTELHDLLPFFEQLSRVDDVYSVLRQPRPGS
#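 Test system: SCP-1 catalytic domain; Buffer or medium: Acidic Tris acetate buffer with magnesium and detergent; Also added: Phosphorylated 17-residue peptide substrate; Compound: single 20 µM dose, 1% DMSO; Schedule: enzyme reaction 45 min at room temperature, colour 5 min, stabilisation 30 min; Signal: Phosphate-binding colour reagent, absorbance read at 630 nm.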
# SUMO1-SIM PPI = SUMO1-SIM interaction modulation; AID 602429; inhibition, % at 20 µM; 360,000 tested, 0.33% active; SUMO1 binding to a labelled peptide, TR-FRET, 1 h; P63165; in the data active = inhibition above about 37%
# The depositor's hits bear a star; i = inactive; nt = no result given; + = active, no number.
SMILES,DNMT1 block,LMPTP inh,STEP block,Scp-1 inhibitor,SUMO1-SIM PPI
O=C(NC1CC2CCCC(C1)N2C(=O)Nc1ccc(F)cc1)c1ccccc1 (stereo not drawn),2,-1,-2,3,0
Cc1ccc(S(=O)(=O)N(C)C)cc1NC(=O)COC(=O)c1ccc2c(c1)NC(=O)CS2,-7,-2,-1,-4,4
O=C1C(c2ccnc3ccccc23)=C(O)c2ccccc21,52*,0,0,-5,22
Cc1cc(NC(=O)CSc2nnc(COc3ccccc3)n2Cc2ccco2)no1,7,-3,-1,-4,-4
CC1=N/C(=C/c2ccco2)C(=O)O1,93*,-1,9,57*,13
O=C(NC(=S)Nc1cc([N+](=O)[O-])ccc1O)c1ccc2c(c1)OCO2,0,58*,14,-5,-6
CN(C(=O)COC(=O)CNC(=O)c1ccc2ccccc2c1)c1c(N)n(Cc2ccccc2)c(=O)[nH]c1=O,0,0,0,-8,-9
Nc1ccc(-c2c3ccc(=O)cc-3oc3cc(O)ccc23)c(C(=O)O)c1,+,11,-110,-2,i
COc1cc(/C=C2\C(=O)NN(c3ccccc3)C2=O)cc([N+](=O)[O-])c1O,29,5,7,13,-5
COc1ccc2c(c1)c(=O)oc1cc(OCC(=O)N3CCC(C)CC3)ccc12,63*,13,0,77*,7
CCCCN(CCCC)CCNC(=O)CSCc1ccc(C)cc1,1,-4,-3,-10,-1
CCOc1cccc(CNc2ccc(O)cc2)c1OCc1ccc(Cl)cc1,-30,12,-4,0,27
COc1ccc(CNC(=O)c2noc3c2CCCCC3)cc1,2,-1,-4,-11,4
CN(C)C(=O)c1cccc(-c2cnc3c(NC=O)cc(-c4ccccc4N(C)C)cn23)c1,141*,-4,-67,nt,-4
O=C(O)CN1C(=O)/C(=C\c2cc(Br)ccc2OCc2ccc(Cl)cc2Cl)SC1=S,95*,67*,15,31,78*
Cc1cccc2c1NC(=O)C2=O,50*,1,3,48,-10
COc1ccc(-n2sc3ccc(F)cc3c2=O)cc1,-4,-1,-3,81*,4
Cc1cccc(OCC(=O)NNC(=O)CSc2ncc(C#N)c(N)n2)c1,-5,0,-1,-5,15
CC(=O)c1cccc(NC(=O)c2cccc3c(-c4cccc(C(N)=O)c4)coc23)c1,-5,2,1,nt,49*
CCN1C[C@@H]2[C@@H]3C(=O)N(C)C(=O)[C@@H]3[C@](C)(C1=O)N2C(=O)c1ccc(C)cc1,0,-1,0,-3,-2
O=C(N/N=C/c1cc(Br)cc([N+](=O)[O-])c1O)c1ccc(NC(=O)c2ccc(F)cc2)cc1,-12,61*,98*,89*,6
COc1ccc(S(=O)(=O)c2c(N)n(Cc3ccco3)c3nc4ccccc4nc23)cc1,98*,49*,7,49,41*
CCc1ccc(CNc2ccc(O)cc2)cc1,75*,21,15,-3,74*
O=C/C=C/c1coc2ccc3ccccc3c2c1=O,nt,nt,nt,103*,nt
COCCOC(=O)c1[nH]c2c(c1C)C(=O)CC(c1ccccc1)C2 (stereo not drawn),0,0,2,-2,0
SMILES,DNMT1 block,LMPTP inh,STEP block,Scp-1 inhibitor,SUMO1-SIM PPI
Cc1cc(/C=C\c2ccc3cc(N(C)C)ccc3[n+]2C)c(C)n1-c1ccccc1,54*,78*,15,43,0
C=CCN(c1ccccc1Cl)S(=O)(=O)c1cc(C(=O)N2CCCC2)ccc1Cl,-2,2,-1,9,5
Brc1ccc2nc(-c3ccco3)c(CC3CCCCC3)n2c1,69*,19,4,nt,23
COc1ccc(NS(=O)(=O)c2ccc(C)c(C(=O)NCc3ccccc3CN3CCCC3)c2)cc1,-1,2,-4,nt,-1
N#Cc1c(-c2ccc(F)cc2)c(-c2ccc(F)cc2)nn(CCO)c1=O,-2,0,-1,-5,-34
CCCN(C(=O)c1ccc([N+](=O)[O-])c(C)c1)c1c(N)n(Cc2ccccc2)c(=O)[nH]c1=O,4,0,2,-8,-11
C/C=C(\C)C(=O)Nc1cccc(C2=NOC3(C2)C[C@@H](C(N)=O)N(C(=O)/C(C)=C/C)C3)c1 (stereo partly drawn),5,-2,-3,-9,3
O=C1c2cccc3c(O)ccc(c23)C(=O)N1Cc1ccccc1,68*,-4,-24,-13,-82

# Bioassay records from PubChem.
